Measurements published in ChEMBL document CHEMBL1148823, “Inactivation of O(6)-alkylguanine-DNA alkyltransferase by folate esters of O(6)-benzyl-2'-deoxyguanosine and of O(6)-[4-(hydroxymethyl)benzyl]guanine” (J Med Chem, 2007).
The source made the active and inactive calls. The calls are words filed in the database; no cut-off is given here.

Legend:
Homo sapiens [1] = species: Homo sapiens; assay: Inactivation of human alkyltransferase in absence of DNA
Outline: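 Purified recombinant human alkyltransferase was incubated with a range of inhibitor concentrations for 30 min at 37°C. The reaction buffer was 50 mM Tris-HCl pH 7.6, 0.1 mM EDTA and 5.0 mM dithiothreitol, with 50 μg hemocyanin and no DNA. ED50 was read from plots of % remaining activity against inhibitor concentration. Values are means of 3–5 repeats or of two experiments.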

Homo sapiens [2] = species: Homo sapiens; assay: (§1) Inactivation of human alkyltransferase in presence of DNA
Outline: (§2)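 Purified recombinant human alkyltransferase was incubated with a range of inhibitor concentrations plus 10 μg calf thymus DNA for 30 min at 37°C. The buffer was 50 mM Tris-HCl pH 7.6, 0.1 mM EDTA and 5.0 mM DTT. ED50 came from graphs of % remaining activity against inhibitor concentration. Values are means of 3–5 repeats or of two experiments.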

HT-29 = assay: Induction of sensitization to BCNU-induced killing in human HT29 cells; type: functional, cell-based
Outline: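 HT29 cells in RPMI with 10% FBS were given inhibitor for 2 h before 40 μM BCNU for 2 h. Alternatively, cells grown 48 h in folate-free RPMI got inhibitor for 8 h before 20 μM BCNU for 2 h. Inhibitor-containing medium followed for 16–18 h. Cells were replated at 250–1000 per flask and grown 8 days. Survival was scored as crystal violet-stained colonies.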

KB = assay: Induction of sensitization to BCNU-induced killing in human KB cells; type: functional, cell-based
Outline: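 KB cells were grown 48 h in folate-free RPMI with 10% FBS and plated at 10⁶ per flask. After 24 h they were exposed to inhibitor at different concentrations for 8 h, then 40 μM BCNU for 2 h. Medium with inhibitor but no BCNU was given for 16–18 h. Cells were replated at 250–1000 per flask for 8 days of colony formation. Colonies were stained with crystal violet and counted.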

A549 = assay: Induction of sensitization to BCNU-induced killing in human A549 cells; type: functional, cell-based
Outline: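 A549 cells were grown 48 h in folate-free RPMI with 10% FBS and plated at 10⁶ per flask. After 24 h they were given inhibitor at various concentrations for 8 h, then 20 μM BCNU for 2 h. Medium was replaced with inhibitor-containing medium for 16–18 h. Cells were replated at 250–1000 per flask and grown 8 days. Crystal violet-stained colonies were counted.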

[3] = as §1; outline: as §2
[4] = tested on: T1, Methylated-DNA--protein-cysteine methyltransferase (Homo sapiens), P16455 [P140K]; assay: Inactivation of human alkyltransferase P140K mutant
T1 sequence (whole entry): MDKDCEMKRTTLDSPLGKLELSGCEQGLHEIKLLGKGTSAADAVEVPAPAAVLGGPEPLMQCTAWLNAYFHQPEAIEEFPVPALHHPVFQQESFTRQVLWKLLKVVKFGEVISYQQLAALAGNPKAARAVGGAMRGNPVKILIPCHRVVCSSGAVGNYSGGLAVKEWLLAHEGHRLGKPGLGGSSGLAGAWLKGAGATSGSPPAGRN

## Nc1nc(OCc2ccccc2)c2ncn([C@H]3C[C@H](O)[C@@H](CO)O3)c2n1
Homo sapiens [1]
  ED50: 2 µM
Homo sapiens [2]
  ED50: 40 µM

## Nc1nc(OCc2ccccc2)c2nc[nH]c2n1
Homo sapiens [1]
  ED50: 0.3 µM
Homo sapiens [2]
  ED50: 0.1 µM

## Nc1nc(OCc2ccc(CO)cc2)c2nc[nH]c2n1
Homo sapiens [1]
  ED50: 0.4 µM
Homo sapiens [2]
  ED50: 0.1 µM
HT-29
  Activity: Active

## Nc1nc(OCc2ccccc2)c2ncn([C@H]3C[C@H](O)[C@@H](COC(=O)CC[C@H](NC(=O)c4ccc(NCc5cnc6nc(N)[nH]c(=O)c6n5)cc4)C(=O)O)O3)c2n1
Homo sapiens [1]
  ED50: 0.64 µM
KB
  Activity: Active
A549
  Activity: Active
[3]
  EC50: 3.06 µM
HT-29
  Activity: Active

## Nc1nc(OCc2ccc(COC(=O)CC[C@H](NC(=O)c3ccc(NCc4cnc5nc(N)[nH]c(=O)c5n4)cc3)C(=O)O)cc2)c2nc[nH]c2n1
Homo sapiens [1]
  ED50: 0.7 µM
Homo sapiens [2]
  ED50: 0.24 µM

## Nc1nc(OCc2ccccc2)c2ncn([C@H]3C[C@H](OC(=O)CC[C@H](NC(=O)c4ccc(NCc5cnc6nc(N)[nH]c(=O)c6n5)cc4)C(=O)O)[C@@H](CO)O3)c2n1
Homo sapiens [1]
  ED50: 0.016 µM
KB
  Activity: Active
A549
  Activity: Active
[4]
  ED50: 100 µM
Homo sapiens [2]
  ED50: 0.68 µM
HT-29
  Activity: Active
